According to ChEMBL document CHEMBL4680100, “Revisiting the SAR of the Antischistosomal Aryl Hydantoin (Ro 13-3978)” (J Med Chem, 2016):
≈ marks a conversion by molar mass, not a printed value.

Experiments:
Schistosoma mansoni [1] = test: Antischistosomal activity against Schistosoma mansoni infected in mouse assessed as effective dose causing reduction in worm burden; type: functional
[2] = Octanol/water partition coefficient, logD of the compound at pH 7.4 by HPLC analysis
Albumin = Albumin (Homo sapiens, UniProt P02768); test: Protein binding in immobilized human serum albumin by HPLC analysis; type: ADME; settings: isolated protein
Chain of Albumin (P02768 whole entry): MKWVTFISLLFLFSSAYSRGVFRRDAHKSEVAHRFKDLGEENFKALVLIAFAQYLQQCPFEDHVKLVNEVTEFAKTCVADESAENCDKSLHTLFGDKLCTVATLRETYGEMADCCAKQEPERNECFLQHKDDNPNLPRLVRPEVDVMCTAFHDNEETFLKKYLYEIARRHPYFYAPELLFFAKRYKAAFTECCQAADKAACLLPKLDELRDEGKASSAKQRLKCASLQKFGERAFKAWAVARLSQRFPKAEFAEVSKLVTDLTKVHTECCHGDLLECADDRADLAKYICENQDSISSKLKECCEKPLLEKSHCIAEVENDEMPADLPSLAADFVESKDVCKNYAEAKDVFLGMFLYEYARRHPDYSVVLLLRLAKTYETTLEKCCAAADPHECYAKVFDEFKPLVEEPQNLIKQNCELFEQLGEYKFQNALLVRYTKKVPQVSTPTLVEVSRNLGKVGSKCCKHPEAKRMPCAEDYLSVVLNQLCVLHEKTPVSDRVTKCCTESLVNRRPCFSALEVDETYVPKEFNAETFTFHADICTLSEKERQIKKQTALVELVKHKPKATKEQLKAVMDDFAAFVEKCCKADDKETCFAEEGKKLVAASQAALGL
Method in brief: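 Binding estimated from gradient HPLC retention on a human albumin column, correlated against standard compounds of known protein binding.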

[3] = Kinetic solubility of the compound in 0.01 M HCl at pH 2 by nephelometry; type: physicochemical; settings: read-out: Kinetic_solubility
[4] = Kinetic solubility of compound at pH 6.5 phosphate buffer by nephelometry; type: physicochemical; settings: read-out: Kinetic_solubility
[5] = Intrinsic clearance in human liver microsome in presence of NADPH-regenerating system incubated over 60 mins by LC-MS analysis; settings: microsomes, 1 h
[6] = Intrinsic clearance in mouse liver microsome in presence of NADPH-regenerating system incubated over 60 mins by LC-MS analysis; settings: microsomes, 1 h
Schistosoma mansoni [7] = test: Antischistosomal activity against Schistosoma mansoni infected in NMRI mouse assessed as reduction in total worm burden at 100 mg/kg, po administered as single dose starting on day 49 post-infection and measured at 28 days post treatment relative to control; type: functional; set-up: scale not given: the % may be the effect or the level left; settings: time 28 day
Method in brief: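 S. mansoni-infected NMRI mice treated on day 49 post-infection with a single oral dose, dissolved or suspended in 7% v/v Tween 80, 3% v/v ethanol (10 mL/kg), five mice per group. Sacrificed and dissected 28 d post-treatment; worms counted to give total worm burden reduction versus untreated controls. Kruskal–Wallis test on medians, treatment versus control.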

L6 = test: Cytotoxicity against rat L6 cells assessed as reduction in cell viability at up to 30 uM; type: cell-based
[8] = Cmax in male Swiss mouse at 100 mg/kg, po administered via gavage measured upto 48 hrs postdose by LC-MS analysis; type: ADME, organism-based; set-up: route oral, dose 100 mg/kg, time <=48; settings: in vivo
Method in brief: (§1)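 Nonfasted male Swiss outbred mice (25–33 g, 7 per compound, fed ad libitum) were gavaged once at 10 mL/kg. Vehicle was 7% v/v Tween 80, 3% v/v ethanol in water, dosed within 1 h of preparation. Blood was drawn 0.25–48 h postdose (n = 2 per time point) into heparin with stabilizer, and plasma was quantified by LCMS. Noncompartmental analysis.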

[9] = Tmax in male Swiss mouse at 100 mg/kg, po administered via gavage measured upto 48 hrs postdose by LC-MS analysis; type: ADME, organism-based; settings: in vivo; method in brief: as §1
[10] = AUC (0 to last) in male Swiss mouse at 100 mg/kg, po administered via gavage measured upto 48 hrs postdose by LC-MS analysis; type: ADME, organism-based; set-up: route oral, dose 100 mg/kg, time <=48; settings: in vivo
Androgen receptor [11] = biological target: T1, Androgen receptor (Homo sapiens, UniProt P10275)
T1 sequence (P10275 whole entry): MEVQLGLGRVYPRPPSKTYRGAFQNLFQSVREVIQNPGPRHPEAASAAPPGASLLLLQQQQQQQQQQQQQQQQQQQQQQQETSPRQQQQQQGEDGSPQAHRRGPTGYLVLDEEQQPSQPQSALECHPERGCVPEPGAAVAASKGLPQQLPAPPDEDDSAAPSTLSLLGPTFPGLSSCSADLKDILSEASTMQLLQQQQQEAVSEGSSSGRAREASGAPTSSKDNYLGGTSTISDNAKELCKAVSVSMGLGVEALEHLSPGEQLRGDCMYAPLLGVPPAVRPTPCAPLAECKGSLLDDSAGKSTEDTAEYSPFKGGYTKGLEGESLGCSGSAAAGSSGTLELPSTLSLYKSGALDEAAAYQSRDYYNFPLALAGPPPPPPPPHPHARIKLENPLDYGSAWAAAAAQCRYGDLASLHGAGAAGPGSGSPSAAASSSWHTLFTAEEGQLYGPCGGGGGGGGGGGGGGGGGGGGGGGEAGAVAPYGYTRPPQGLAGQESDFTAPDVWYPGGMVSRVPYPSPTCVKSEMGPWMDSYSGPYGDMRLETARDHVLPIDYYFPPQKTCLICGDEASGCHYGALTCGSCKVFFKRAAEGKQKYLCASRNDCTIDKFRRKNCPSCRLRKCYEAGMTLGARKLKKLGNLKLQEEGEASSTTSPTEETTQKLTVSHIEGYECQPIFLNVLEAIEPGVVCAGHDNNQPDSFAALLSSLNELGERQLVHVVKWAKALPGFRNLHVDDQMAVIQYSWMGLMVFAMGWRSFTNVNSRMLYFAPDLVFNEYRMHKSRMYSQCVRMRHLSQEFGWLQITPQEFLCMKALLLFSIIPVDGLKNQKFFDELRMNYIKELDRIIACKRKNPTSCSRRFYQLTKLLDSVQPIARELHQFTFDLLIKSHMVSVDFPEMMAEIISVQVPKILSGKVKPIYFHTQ

Schistosoma mansoni [12] = test: Antischistosomal activity against adult Schistosoma mansoni cercariae infected in mouse assessed as effective dose causing reduction in worm burden; type: functional
Schistosoma mansoni [13] = test: Antischistosomal activity against juvenile Schistosoma mansoni cercariae infected in mouse assessed as effective dose causing reduction in worm burden; type: functional
Androgen receptor [14] = biological target: T1, Androgen receptor; settings: lapc4

COC(=O)C(C)(C)NC(=O)Nc1ccc(F)c(C(F)(F)F)c1
ED50 (Schistosoma mansoni [1]): 62 mg/kg

O=C1NC2(CCCC2)C(=O)N1c1ccc(F)c(C(F)(F)F)c1
logD [2]: 3.2 | PPB (Albumin): 70.4% | solubility kinetic [3]: 50 µg/mL (≈ 158 µM) | solubility kinetic [4]: 50 µg/mL (≈ 158 µM) | CLH [5]: 33 µL/min/mg | CLH [6]: 93 µL/min/mg | Activity (Schistosoma mansoni [7]): 61% | Activity (L6): Non-Toxic | Cmax [8]: 15 µM | Tmax [9]: 1 h | AUClast [10]: 106 µM·h | IC50 (Androgen receptor [11]): 0.99 µM

CC1(C)NC(=O)N(c2ccc(F)c(C(F)(F)F)c2)C1=O
logD [2]: 2.7 | PPB (Albumin): 52.1% | solubility kinetic [3]: > 100 µg/mL | solubility kinetic [4]: > 100 µg/mL | CLH [5]: 8 µL/min/mg | CLH [6]: < 7 µL/min/mg | Activity (Schistosoma mansoni [7]): 95% | Activity (L6): Non-Toxic | Cmax [8]: 124 µM | AUClast [10]: 2740 µM·h | ED50 (Schistosoma mansoni [12]): 15 mg/kg | ED50 (Schistosoma mansoni [13]): 140 mg/kg | IC50 (Androgen receptor [11]): 4.4 µM

CCN1C(=O)N(c2ccc(F)c(C(F)(F)F)c2)C(=O)C1(C)C
logD [2]: 3.5 | PPB (Albumin): 49.3% | solubility kinetic [3]: 50 µg/mL (≈ 157 µM) | solubility kinetic [4]: 25 µg/mL (≈ 78.5 µM) | CLH [5]: 30 µL/min/mg | CLH [6]: 32 µL/min/mg | Activity (Schistosoma mansoni [7]): 98% | Activity (L6): Non-Toxic | Cmax [8]: 11.1 µM | Tmax [9]: 1 h | AUClast [10]: 103 µM·h | IC50 (Androgen receptor [11]): 0.14 µM

CC1(C)C(=O)N(c2ccc(F)c(C(F)(F)F)c2)C(=O)N1CC(N)=O
logD [2]: 2.2 | PPB (Albumin): 20.3% | solubility kinetic [3]: 50 µg/mL (≈ 144 µM) | solubility kinetic [4]: 50 µg/mL (≈ 144 µM) | CLH [5]: < 7 µL/min/mg | CLH [6]: < 7 µL/min/mg | Activity (Schistosoma mansoni [7]): 25% | Activity (L6): Non-Toxic | IC50 (Androgen receptor [14]): Not Active

CN(C)C(=O)c1cc(N2C(=O)NC(C)(C)C2=O)ccc1F
logD [2]: 0.9 | PPB (Albumin): 5.9% | solubility kinetic [3]: > 100 µg/mL | solubility kinetic [4]: > 100 µg/mL | CLH [5]: < 7 µL/min/mg | CLH [6]: < 7 µL/min/mg | Activity (Schistosoma mansoni [7]): 30% | Activity (L6): Non-Toxic | Cmax [8]: 488 µM | Tmax [9]: 1 h | AUClast [10]: 1360 µM·h | IC50 (Androgen receptor [11]): 9.1 µM

O=C1C2CCCN2C(=O)N1c1ccc(F)c(C(F)(F)F)c1 (centres undefined)
logD [2]: 3 | PPB (Albumin): 46% | solubility kinetic [3]: 25 µg/mL (≈ 82.7 µM) | solubility kinetic [4]: 25 µg/mL (≈ 82.7 µM) | CLH [5]: 30 µL/min/mg | CLH [6]: 144 µL/min/mg | Activity (Schistosoma mansoni [7]): 0% | Activity (L6): Non-Toxic | IC50 (Androgen receptor [11]): 3.5 µM

CC1(C)NC(=O)N(c2ccnc(C(F)(F)F)c2)C1=O
logD [2]: 1.9 | PPB (Albumin): 22.7% | solubility kinetic [3]: > 100 µg/mL | solubility kinetic [4]: > 100 µg/mL | CLH [5]: < 7 µL/min/mg | CLH [6]: < 7 µL/min/mg | Activity (Schistosoma mansoni [7]): 100% | Activity (L6): Non-Toxic | Cmax [8]: 155 µM | Tmax [9]: 7 h | AUClast [10]: 6480 µM·h | IC50 (Androgen receptor [11]): 4.5 µM

CC1(C)CC(=O)N(c2ccc(F)c(C(F)(F)F)c2)C1=O
logD [2]: 3.4 | PPB (Albumin): 42.5% | solubility kinetic [3]: 12.5 µg/mL (≈ 43.2 µM) | solubility kinetic [4]: 12.5 µg/mL (≈ 43.2 µM) | CLH [5]: 11 µL/min/mg | CLH [6]: 10 µL/min/mg | Activity (Schistosoma mansoni [7]): 42% | Activity (L6): Non-Toxic | IC50 (Androgen receptor [11]): 0.91 µM

CC1(C)NC(=O)N(Cc2ccc(F)c(C(F)(F)F)c2)C1=O
logD [2]: 2.9 | PPB (Albumin): 82.1% | solubility kinetic [3]: 50 µg/mL (≈ 164 µM) | solubility kinetic [4]: > 100 µg/mL | CLH [5]: 17 µL/min/mg | CLH [6]: 11 µL/min/mg | Activity (Schistosoma mansoni [7]): 56% | Activity (L6): Non-Toxic | IC50 (Androgen receptor [11]): 4.2 µM

CC1(C)C(=O)N(c2ccc(F)c(C(F)(F)F)c2)C(=O)N1S(=O)(=O)c1ccccc1
logD [2]: 4.6 | PPB (Albumin): 96.1% | solubility kinetic [3]: < 1.6 µg/mL | solubility kinetic [4]: < 1.6 µg/mL | CLH [5]: 210 µL/min/mg | CLH [6]: 160 µL/min/mg | Activity (Schistosoma mansoni [7]): 44% | Activity (L6): Non-Toxic | IC50 (Androgen receptor [11]): 4.3 µM

CC1(C)NC(=O)N(c2ccc(F)c(C(F)F)c2)C1=O
logD [2]: 2.2 | PPB (Albumin): 20.4% | solubility kinetic [3]: > 100 µg/mL | solubility kinetic [4]: > 100 µg/mL | CLH [5]: < 7 µL/min/mg | CLH [6]: < 7 µL/min/mg | Activity (Schistosoma mansoni [7]): 94% | Activity (L6): Non-Toxic | Cmax [8]: 112 µM | Tmax [9]: 3 h | AUClast [10]: 3190 µM·h | IC50 (Androgen receptor [11]): ≥ 10 µM

CN1C(=O)N(c2ccc(F)c(C(F)(F)F)c2)C(=O)C1(C)C
logD [2]: 3.2 | PPB (Albumin): 40.9% | solubility kinetic [3]: 50 µg/mL (≈ 164 µM) | solubility kinetic [4]: 50 µg/mL (≈ 164 µM) | CLH [5]: 16 µL/min/mg | CLH [6]: 65 µL/min/mg | Activity (Schistosoma mansoni [7]): 93% | Activity (L6): Non-Toxic | Tmax [9]: 1 h | IC50 (Androgen receptor [11]): 1.3 µM
